Results taken from ChEMBL document CHEMBL5724801, “EUbOPEN Chemogenomics Library - Multiplex” (2024).
Several values for one entry are separate records, joined by “and”; a condition that tells them apart may be missing. Identical values can stand only once.

Tested on: HEK-293T
Assay: Multiplex assay against HEK293T
Format: toxicity, cell-based
Settings: human
Outline: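 Hoechst33342, BioTracker Green Microtubule Cytoskeleton Dye, MitoTracker Red and Annexin V Alexa Fluor 680 were added to live cells at seeding, and imaging on a CQ1 microscope at 37°C and 5% CO2 followed compound addition. Gating by CellPathfinder machine learning separated cells into Hoechst high-intensity objects or normal cells, then normal cells into healthy, pyknosed or fragmented nuclei, then pyknosed cells into mitotic or apoptotic. Per cents of healthy-nucleus cells are reported for the tubulin, mitochondrial-mass and membrane-permeability phenotypes.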

[1] = 12 h, 1 µM, compound concentration 1 uM
[2] = 12 h, 10 µM, compound concentration 10 uM
[3] = 24 h, 1 µM, compound concentration 1 uM
[4] = 24 h, 10 µM, compound concentration 10 uM
[5] = 48 h, 1 µM, compound concentration 1 uM
[6] = 48 h, 10 µM, compound concentration 10 uM

COc1ccc2[nH]c(I)c(CCNC(C)=O)c2c1 [IODOMELATONIN]
Population Apoptotic (%) [1]: 42% and 59%
Population Fragmented Nuclei (%) [1]: 4% and 5%
Population Healthy Nuclei (%) [1]: 80% and 84%
Population Hoechst High Intensity Objects (%) [1]: 5% and 7%
Population Membrane Permeable-Phenotype (%) [1]: 1% and 0%
Population Mitochondria Different-Phenotype (%) [1]: 43% and 64%
Population Mitotic Cells (%) [1]: 57% and 40%
Population Normal (%) [1]: 94% and 92%
Population Pyknosed Nuclei (%) [1]: 14% and 10%
Population Tubulin-Different-Phenotype (%) [1]: 35% and 32%
Total Cell Count [1]: 388 and 400
Population Apoptotic (%) [2]: 38% and 46%
Population Fragmented Nuclei (%) [2]: 11% and 8%
Population Healthy Nuclei (%) [2]: 77%
Population Hoechst High Intensity Objects (%) [2]: 8% and 12%
Population Membrane Permeable-Phenotype (%) [2]: 0%
Population Mitochondria Different-Phenotype (%) [2]: 52% and 62%
Population Mitotic Cells (%) [2]: 61% and 53%
Population Normal (%) [2]: 91% and 87%
Population Pyknosed Nuclei (%) [2]: 10% and 14%
Population Tubulin-Different-Phenotype (%) [2]: 29% and 25%
Total Cell Count [2]: 445 and 316
Population Apoptotic (%) [3]: 38% and 44%
Population Fragmented Nuclei (%) [3]: 8% and 9%
Population Healthy Nuclei (%) [3]: 80% and 78%
Population Hoechst High Intensity Objects (%) [3]: 3% and 8%
Population Membrane Permeable-Phenotype (%) [3]: 1% and 0%
Population Mitochondria Different-Phenotype (%) [3]: 24% and 37%
Population Mitotic Cells (%) [3]: 61% and 55%
Population Normal (%) [3]: 96% and 91%
Population Pyknosed Nuclei (%) [3]: 11%
Population Tubulin-Different-Phenotype (%) [3]: 23% and 14%
Total Cell Count [3]: 511 and 497
Population Apoptotic (%) [4]: 32% and 40%
Population Fragmented Nuclei (%) [4]: 11% and 5%
Population Healthy Nuclei (%) [4]: 77% and 81%
Population Hoechst High Intensity Objects (%) [4]: 5% and 9%
Population Membrane Permeable-Phenotype (%) [4]: 1% and 0%
Population Mitochondria Different-Phenotype (%) [4]: 31% and 48%
Population Mitotic Cells (%) [4]: 67% and 59%
Population Normal (%) [4]: 94% and 90%
Population Pyknosed Nuclei (%) [4]: 10% and 12%
Population Tubulin-Different-Phenotype (%) [4]: 25% and 21%
Total Cell Count [4]: 568 and 360
Population Apoptotic (%) [5]: 26% and 31%
Population Fragmented Nuclei (%) [5]: 12%
Population Healthy Nuclei (%) [5]: 79%
Population Hoechst High Intensity Objects (%) [5]: 4% and 5%
Population Membrane Permeable-Phenotype (%) [5]: 1%
Population Mitochondria Different-Phenotype (%) [5]: 19% and 22%
Population Mitotic Cells (%) [5]: 73% and 68%
Population Normal (%) [5]: 95% and 94%
Population Pyknosed Nuclei (%) [5]: 7% and 8%
Population Tubulin-Different-Phenotype (%) [5]: 16% and 14%
Total Cell Count [5]: 770 and 622
Population Apoptotic (%) [6]: 23% and 25%
Population Fragmented Nuclei (%) [6]: 16% and 15%
Population Healthy Nuclei (%) [6]: 77% and 75%
Population Hoechst High Intensity Objects (%) [6]: 1% and 2%
Population Membrane Permeable-Phenotype (%) [6]: 1% and 0%
Population Mitochondria Different-Phenotype (%) [6]: 16% and 24%
Population Mitotic Cells (%) [6]: 76% and 74%
Population Normal (%) [6]: 98% and 97%
Population Pyknosed Nuclei (%) [6]: 5% and 9%
Population Tubulin-Different-Phenotype (%) [6]: 11% and 16%
Total Cell Count [6]: 860 and 613

Cc1nn(C)c2nc(NNC(=O)Nc3cc(Cl)nc(Cl)c3)cc(C(C)C)c12
Population Apoptotic (%) [1]: 27% and 40%
Population Fragmented Nuclei (%) [1]: 5%
Population Healthy Nuclei (%) [1]: 77% and 81%
Population Hoechst High Intensity Objects (%) [1]: 5% and 2%
Population Membrane Permeable-Phenotype (%) [1]: 0%
Population Mitochondria Different-Phenotype (%) [1]: 37% and 59%
Population Mitotic Cells (%) [1]: 72% and 60%
Population Normal (%) [1]: 94% and 97%
Population Pyknosed Nuclei (%) [1]: 16% and 13%
Population Tubulin-Different-Phenotype (%) [1]: 26% and 25%
Total Cell Count [1]: 467 and 383
Population Apoptotic (%) [2]: 55% and 46%
Population Fragmented Nuclei (%) [2]: 5% and 4%
Population Healthy Nuclei (%) [2]: 61% and 74%
Population Hoechst High Intensity Objects (%) [2]: 12% and 3%
Population Membrane Permeable-Phenotype (%) [2]: 1%
Population Mitochondria Different-Phenotype (%) [2]: 79% and 84%
Population Mitotic Cells (%) [2]: 44% and 53%
Population Normal (%) [2]: 88% and 96%
Population Pyknosed Nuclei (%) [2]: 32% and 21%
Population Tubulin-Different-Phenotype (%) [2]: 80% and 75%
Total Cell Count [2]: 300 and 396
Population Apoptotic (%) [3]: 31%
Population Fragmented Nuclei (%) [3]: 9% and 6%
Population Healthy Nuclei (%) [3]: 78% and 82%
Population Hoechst High Intensity Objects (%) [3]: 3% and 1%
Population Membrane Permeable-Phenotype (%) [3]: 0%
Population Mitochondria Different-Phenotype (%) [3]: 27% and 37%
Population Mitotic Cells (%) [3]: 68%
Population Normal (%) [3]: 96% and 98%
Population Pyknosed Nuclei (%) [3]: 11%
Population Tubulin-Different-Phenotype (%) [3]: 20% and 19%
Total Cell Count [3]: 608 and 512
Population Apoptotic (%) [4]: 59% and 55%
Population Fragmented Nuclei (%) [4]: 10% and 5%
Population Healthy Nuclei (%) [4]: 66% and 78%
Population Hoechst High Intensity Objects (%) [4]: 5%
Population Membrane Permeable-Phenotype (%) [4]: 0%
Population Mitochondria Different-Phenotype (%) [4]: 78% and 80%
Population Mitotic Cells (%) [4]: 40% and 44%
Population Normal (%) [4]: 94% and 95%
Population Pyknosed Nuclei (%) [4]: 22% and 16%
Population Tubulin-Different-Phenotype (%) [4]: 74% and 69%
Total Cell Count [4]: 321 and 440
Population Apoptotic (%) [5]: 27% and 18%
Population Fragmented Nuclei (%) [5]: 12% and 13%
Population Healthy Nuclei (%) [5]: 78% and 81%
Population Hoechst High Intensity Objects (%) [5]: 3% and 2%
Population Membrane Permeable-Phenotype (%) [5]: 1%
Population Mitochondria Different-Phenotype (%) [5]: 17% and 25%
Population Mitotic Cells (%) [5]: 72% and 81%
Population Normal (%) [5]: 96% and 97%
Population Pyknosed Nuclei (%) [5]: 9% and 5%
Population Tubulin-Different-Phenotype (%) [5]: 16% and 19%
Total Cell Count [5]: 912 and 748
Population Apoptotic (%) [6]: 62% and 45%
Population Fragmented Nuclei (%) [6]: 9%
Population Healthy Nuclei (%) [6]: 72% and 79%
Population Hoechst High Intensity Objects (%) [6]: 3% and 4%
Population Membrane Permeable-Phenotype (%) [6]: 0%
Population Mitochondria Different-Phenotype (%) [6]: 82% and 71%
Population Mitotic Cells (%) [6]: 37% and 55%
Population Normal (%) [6]: 96% and 95%
Population Pyknosed Nuclei (%) [6]: 18% and 10%
Population Tubulin-Different-Phenotype (%) [6]: 78% and 63%
Total Cell Count [6]: 387 and 593
